Experimental data taken from ChEMBL document CHEMBL1132580, “Syntheses and biological activities of rebeccamycin analogues. Introduction of a halogenoacetyl substituent” (J Med Chem, 1999).
≈ marks a conversion by molar mass, not a printed value. Calls of active or inactive are those of the source. The calls are words filed in the database; no cut-off is given here.

What was measured:
Bacillus cereus [1] = assay: Minimum inhibitory concentration against gram-positive Bacillus cereus; format: functional
How it was run: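 Broth dilution in Mueller–Hinton broth pH 7.4 against B. cereus ATCC 14579. Compounds were diluted in DMSO across 12 tubes spanning 100 to 0.05 μg/mL. Read after 24 h at 27 °C.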

Bacillus cereus [2] = assay: Antimicrobial activity against gram-positive Bacillus cereusATCC 14579 was determined by antibiogram test.++ means growth inhibition zone was 8-9 mm.; format: functional, organism-based; settings: ATCC 14579
How it was run: (§1)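 Paper-disk diffusion (6 mm disks, 300 μg drug per disk from DMSO solution) on Mueller-Hinton agar against B. cereus ATCC 14579. Inhibition zones were scored after 24 h at 27 °C.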

CEM-SS [3] = assay: Anti-HIV-1 activity in CEM-SS cells was measured by the quantification of the reverse transcriptase activity, associated with the virus particles released from HIV-1 infected cells in the culture medium.; format: functional, cell-based; settings: Homo sapiens
How it was run: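 CEM-SS cells in RPMI 1640 with 10% FBS at 37 °C, 5% CO2 were infected with HIV-1 Lai (100 TCID50). After 30 min adsorption the cells were washed and resuspended at 10⁵ cells/mL with a range of compound concentrations. Virus production was measured as reverse transcriptase activity after 5 days. IC50 was taken from a median effect plot of dose–effect data.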

Nucleic Acid = assay: Variation in melting temperature (delta Tm) of helix-to-coil transition of DNA was reported.; format: nucleic-acid assay
How it was run: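 A260 was followed over 20–100 °C at 1 °C/min using 20 μM calf thymus DNA with or without drug (10 μM) in BPE buffer pH 7.1 (6 mM Na2HPO4, 2 mM NaH2PO4, 1 mM EDTA). Tm was taken as the midpoint of the hyperchromic transition from the first-derivative plot.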

P388 [4] = assay: Cytotoxicity against P388 leukemia cells; format: functional, cell-based; settings: Mus musculus
How it was run: (§2)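 Murine P388 (camptothecin-sensitive) and P388/CPT5 (camptothecin-resistant, mutant top1) leukemia cells were exposed to a range of drug concentrations for 96 h at 37 °C. Viability was read by neutral red staining. IC50 is the concentration inhibiting growth by 50%.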

P388 [5] = assay: Cytotoxicity against P388/CPT5 leukemia cells.; format: functional, cell-based; settings: Mus musculus; how it was run: as §2
Protein kinase C (PKC) [6] = assay: (§3) Inhibition of protein kinase C (PKC); format: protein assay
How it was run: (§4)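 PKC-α activity was assayed with protamine sulfate as substrate. IC50 values were determined.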

Streptomyces chartreusis [7] = assay: Antimicrobial activity against gram-positive […] chartreusis NRRL 11407 was determined by antibiogram test.++ means growth inhibition zone was 8-9 mm.; format: functional, organism-based
[8] = Selectivity Index (SI) refers to the ratio of the anti HIV activities CC50/IC50 in HIV-1 Lai infected CEM-SS cells.; format: functional
How it was run: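 SI = CC50/IC50. CC50 came from MTT viability (OD 540 nm) of uninfected CEM-SS cells. IC50 came from reverse transcriptase activity of virus released after 5 days from HIV-1 Lai–infected CEM-SS cells. Both values were taken from median effect plots.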

[9] = Resistance Index (RI) refers to the ratio of the [IC50 (P388/CPT5)] / IC50 P388.; format: functional
How it was run: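 Ratio of IC50 in P388/CPT5 cells to IC50 in P388 cells. Both IC50 values came from 96 h drug exposure at 37 °C with neutral red viability readout.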

CEM-SS [10] = assay: Cytotoxicity against HIV-1 Lai infected CEM-SS cells; format: functional; settings: Homo sapiens, in the assay text read “uninfected CEM-SS cells” for “HIV-1 Lai infected CEM-SS cells”
How it was run: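 Uninfected CEM-SS cells were incubated in parallel with a range of compound concentrations. Viability was read by MTT reduction to formazan (OD 540 nm). CC50 is the concentration reducing viability by 50%, derived with the median-effect program.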

[11] = test system: DNA topoisomerase 1 (Bos taurus); assay: Minimum inhibitory concentration against DNA topoisomerase I
Protein kinase C (PKC) [12] = assay: as §3; format: functional; how it was run: as §4
CEM-SS [13] = assay: Cytotoxicity against uninfected CEM-SS cells; settings: Homo sapiens
Bacillus cereus [14] = assay: Antimicrobial activity against gram-positive Bacillus cereusATCC 14579 was determined by antibiogram test.+/- means growth inhibition zone was 6-7 mm.; format: functional, organism-based; settings: ATCC 14579; how it was run: as §1
Streptomyces chartreusis [15] = assay: Antimicrobial activity against gram-positive […] chartreusis NRRL 11407 was determined by antibiogram test.+++ means growth inhibition zone was 10-12 mm.; format: functional, organism-based
Bacillus cereus [16] = assay: Antimicrobial activity against gram-positive Bacillus cereusATCC 14579 was determined by antibiogram test.+ means growth inhibition zone was 7-8 mm.; format: functional, organism-based; settings: ATCC 14579; how it was run: as §1

Structure (SMILES)	MIC (Bacillus cereus [1]) [µM]	Antimicrobial activity (Bacillus cereus [2])	IC50 (CEM-SS [3]) [µM]	DeltaTm (Nucleic Acid)	IC50 (P388 [4]) [µM]	IC50 (P388 [5]) [µM]	IC50 (Protein kinase C (PKC) [6]) [µM]	Antimicrobial activity (Streptomyces chartreusis [7])	Selectivity index [8]	Resistance index [9]	CC50 (CEM-SS [10]) [µM]	MIC [11] [µM]	IC50 (Protein kinase C (PKC) [12]) [µM]	CC50 (CEM-SS [13]) [µM]	Antimicrobial activity (Bacillus cereus [14])	Antimicrobial activity (Streptomyces chartreusis [15])	Antimicrobial activity (Bacillus cereus [16])
COC1C(CO)OC(n2c3ccccc3c3c4c(c5c6ccccc6[nH]c5c32)C(=O)NC4=O)C(O)C1OC(=O)CBr (stereo not given)	5.02 (≈ 3.12 µg/mL)	Active	0.15	3.2	0.16	3.2	> 161	Partially active	2.9	20	0.44	1.61 (≈ 1 µg/mL)					
COC1C(CO)OC(n2c3c(Cl)cccc3c3c4c(c5c6cccc(Cl)c6[nH]c5c32)C(=O)NC4=O)C(OC(C)=O)C1O (stereo not given)	> 81		1.4	0.5	0.48	3.3				6.7		> 16	> 163	1.2			
COC1C(COC(=O)CBr)OC(n2c3c(Cl)cccc3c3c4c(c5c6cccc(Cl)c6[nH]c5c32)C(=O)NC4=O)C(O)C1O (stereo not given)	> 72		0.33	0.5	0.43	4.3	101		4.4	10		1.45 (≈ 1 µg/mL)		1.45	inactive		
CO[C@H]1[C@H](O)[C@@H](O)[C@H](n2c3c(Cl)cccc3c3c4c(c5c6cccc(Cl)c6[nH]c5c32)C(=O)NC4=O)O[C@@H]1CO [REBECCAMYCIN]	10.9 (≈ 6.22 µg/mL)	Active		0		10.5	> 175	Partially active	2	8.6							
COC1C(CO)OC(n2c3ccccc3c3c4c(c5c6ccccc6[nH]c5c32)C(=O)NC4=O)C(OC(C)=O)C1O (stereo not given)	46 (≈ 25 µg/mL)				0.55	4.6				8.3		18 (≈ 9.78 µg/mL)			+/-	growth inhibition zone was 10-12 mm	
COC1C(CO)OC(n2c3c(Cl)cccc3c3c4c(c5c6cccc(Cl)c6[nH]c5c32)C(=O)NC4=O)C(OC(=O)CBr)C1O (stereo not given)	1.81 (≈ 1.25 µg/mL)	Active	0.98	0.5	0.26	0.94	24		2.3	2.5	2.3	> 14					
COC1C(CO)OC(n2c3ccccc3c3c4c(c5c6ccccc6[nH]c5c32)C(=O)N(CCCCOC(=O)CBr)C4=O)C(O)C1O (stereo not given)	> 72		0.5	0	1.94	> 14.4	> 144		1.1	> 7.4	0.57	1.44 (≈ 1 µg/mL)			inactive		
COC1C(CO)OC(n2c3c(Cl)cccc3c3c4c(c5c6cccc(Cl)c6[nH]c5c32)C(=O)N(CC(=O)CCl)C4=O)C(O)C1O (stereo not given)	4.72 (≈ 3.12 µg/mL)		0.45	1.2	0.24	3.5	> 151		2.7	15		1.14 (≈ 0.753 µg/mL)		1.2		Active	Partially active
CO[C@H]1[C@H](O)[C@@H](O)[C@H](n2c3ccccc3c3c4c(c5c6ccccc6[nH]c5c32)C(=O)NC4=O)O[C@@H]1CO	> 100			4.1		> 20	> 142		5.6	> 28	0.9						
COC1C(CO)OC(n2c3ccccc3c3c4c(c5c6ccccc6[nH]c5c32)C(=O)NC4=O)C(OC(=O)CBr)C1O (stereo not given)	5.02 (≈ 3.12 µg/mL)	Active	0.12	3.7	0.48	5	> 162	Partially active	3.8	10.4	0.46	1.59 (≈ 0.99 µg/mL)					
